We go through nine compounds from ChEMBL document CHEMBL1148007, “Synthesis of new S-derivatives of clubbed triazolyl thiazole as anti-Mycobacterium tuberculosis agents” (Bioorg Med Chem, 2007).

Structures are written as SMILES.

For data set [1], the system named is Mycobacterium tuberculosis. As to the kind of experiment: Antitubercular activity against Mycobacterium tuberculosis H37Rv at 6.25 ug/mL by MABA assay. Format: functional. The conditions noted are these: read-out: GI. Put shortly:
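Primary screen against M. tuberculosis H37Rv (ATCC 27294) in BACTEC 12B medium by broth microdilution Microplate Alamar Blue Assay; fluorescent compounds run instead in BACTEC 460 radiometric system. Compounds above 95% inhibition counted active.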

The subject of data set [2] is Staphylococcus aureus. Nature of the data set: Antibacterial activity against Staphylococcus aureus at 50 to 100 uM after 24 hrs by well diffusion method. It counts as functional. The essentials: (§1)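 Nutrient agar plates with 10 mm wells cut by cork borer; 24-h subcultured bacteria swabbed on. Compounds dissolved in chloroform, 50 to 100 μM added to wells, gentamycin as standard. Incubated 24 h at 24–28 °C; inhibition zone diameter measured and converted to percent inhibition.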

The subject of data set [3] is Salmonella typhi. As to the kind of experiment: Antibacterial activity against Salmonella typhi at 50 to 100 uM after 24 hrs by well diffusion method. Format: functional, Salmonella enterica subsp. enterica serovar Typhi. The arrangement: unit not given here. Put shortly: as §1
The nature of data set [4]: Cytotoxicity against Vero-C1008 cells at 6.25 to 50 ug/mL by neutral red uptake assay. Format: cell-based. To be noted: chlorocebus sabaeus. The essentials: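 Vero-C-1008 cells exposed to 6.25 to 50 μg/mL compound; viability read by neutral red uptake.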
In data set [5] the test system is Escherichia coli. As to the kind of experiment: Antibacterial activity against Escherichia coli at 50 to 100 uM after 24 hrs by well diffusion method. It counts as functional. The essentials: as §1
The subject of data set [6] is Mycobacterium tuberculosis. Nature of the data set: Antitubercular activity against Mycobacterium tuberculosis H37Rv by MABA assay. Format: functional. Put shortly:
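Actives re-tested at lower concentrations against H37Rv (ATCC 27294) in BACTEC 12B medium by Microplate Alamar Blue Assay. MIC taken as lowest concentration giving […] fluorescence reduction versus controls; rifampin reference.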

Data set [7] deals with Pseudomonas aeruginosa. Nature of the data set: Antibacterial activity against Pseudomonas aeruginosa at 50 to 100 uM after 24 hrs by well diffusion method. Format: functional. The essentials:
as §1

In the case of `CC(=O)Nc1nc(Cc2nnc(S)n2NC(=O)c2ccc(Cl)cc2)cs1`, the inhibition of growth at 6.25 µg/mL in data set [1] turned out to be 96%. For the same compound, the values for the inhibition zone in data set [2], in data set [5] and in data set [7] were 16 mm, 20 mm and 16 mm, respectively. Besides, in data set [3], the Inhibition stood at 16. The Activity result in data set [4] is reported as “Non-toxic”. The compound further yielded an MIC in data set [6] of 6.25 µM.
As for `CC(=O)Nc1nc(Cc2nnc(S)n2NC(=O)c2cccc([N+](=O)[O-])c2)cs1`, the inhibition of growth at 6.25 µg/mL in data set [1] is 100%. Further, the results for the inhibition zone in data set [2], in data set [5] and in data set [7] were 16 mm, 12 mm and 16 mm, respectively. Also, the Inhibition in data set [3] was determined as 12. Further, the Activity entry in data set [4] is on record as “Non-toxic”. The same compound returned an MIC in data set [6] of 6.25 µM.
As to `O=C(O)CCNc1nc(Cc2nnc(S)n2NC(=O)c2ccc(Cl)cc2)cs1`, the inhibition of growth at 6.25 µg/mL in data set [1] is 96%. For the same compound, the figures for the inhibition zone in data set [2], in data set [5] and in data set [7] were 11 mm, 15 mm and 17 mm, respectively. Moreover, the Inhibition in data set [3] is 22. In addition, the Activity entry in data set [4] is recorded as “Non-toxic”. Besides, the lowest concentration to inhibit growth in data set [6] (MIC) was 6.25 µM.
With `O=C(Nc1nc(Cc2nnc(S)n2NC(=O)c2cccc([N+](=O)[O-])c2)cs1)c1ccccc1`, the inhibition of growth at 6.25 µg/mL in data set [1] is 96%. Also, the inhibition zone in data set [2] turned out to be 11 mm; in data set [5], 16 mm; in data set [7], 24 mm. This compound registered an Inhibition in data set [3] of 12. For the same compound, the Activity result in data set [4] is reported as “Non-toxic”. For the same compound, the MIC in data set [6] is 6.25 µM.
Consider `O=C(O)CCNc1nc(Cc2nnc(S)n2NC(=O)c2cccc([N+](=O)[O-])c2)cs1`, for which, in data set [1], the inhibition of growth at 6.25 µg/mL worked out at 96%. The figures for the inhibition zone in data set [2], in data set [5] and in data set [7] were 28 mm, 18 mm and 25 mm, respectively. The same compound gave an Inhibition in data set [3] of 19. In addition, in data set [4], the Activity result is given as “Non-toxic”. The compound also registered an MIC in data set [6] of 6.25 µM.
With `N#CCSc1nnc(Cc2csc(NC(=O)CCl)n2)n1NC(=O)c1cccc([N+](=O)[O-])c1`, the inhibition of growth at 6.25 µg/mL in data set [1] stood at 100%. Further, the inhibition zone in data set [2] came to 24 mm; in data set [5], 19 mm; in data set [7] it was 24 mm. The compound also displayed an Inhibition in data set [3] of 24. In addition, the Activity entry in data set [4] was “Non-toxic”. In data set [6], this compound displayed an MIC of less than 6.25 µg/mL.
With `NNC(=O)CSc1nnc(Cc2csc(NC(=O)CCl)n2)n1NC(=O)c1ccc(Cl)cc1`, the inhibition of growth at 6.25 µg/mL in data set [1] is 96%. For the same compound, the figures for the inhibition zone in data set [2], in data set [5] and in data set [7] were 16 mm, 12 mm and 18 mm, respectively. The same compound displayed an Inhibition in data set [3] of 12. Further, the Activity result in data set [4] is given as “Non-toxic”. Further, in data set [6], the lowest concentration to inhibit growth (MIC) was 6.25 µM.
As to `O=C(CSc1nnc(Cc2csc(NC(=O)CCl)n2)n1NC(=O)c1ccc(Cl)cc1)N/N=C/c1ccccc1`, in data set [1], the inhibition of growth at 6.25 µg/mL was 96%. The figures for the inhibition zone in data set [2], in data set [5] and in data set [7] were 24 mm, 19 mm and 19 mm, respectively. For the same compound, in data set [3], the Inhibition amounted to 17. The Activity result in data set [4] is recorded as “Non-toxic”. The compound further showed an MIC in data set [6] of 3.13 µM.
Regarding `CC(=O)Nc1nc(Cc2nnc(SCC(=O)NN)n2NC(=O)c2cccc([N+](=O)[O-])c2)cs1`, the inhibition of growth at 6.25 µg/mL in data set [1] amounted to 100%. In addition, the inhibition zone is 19 mm in data set [2], 22 mm in data set [5] and 23 mm in data set [7]. Also, in data set [3], the Inhibition was determined as 17. The Activity result in data set [4] is “Non-toxic”. Besides, the MIC in data set [6] stood at 6.25 µM.
